Measured values: article PMC11583631 (RSC Advances, 2024)
Read-outs that look alike come from different tables or passages of the source.

Key:
[1] = test system: bacterial tyrosinase enzyme; test: in vitro bacterial tyrosinase inhibition assay; assay type: biochemical; conditions: L-tyrosine substrate; for Percentage inhibition: 37 °C, absorbance 475 nm; for IC50: by extrapolation of the graph
tyrosinase enzyme = test: kinetic studies; assay type: biochemical, bacterial; conditions: Lineweaver–Burk and Dixon plots, tyrosine 0.1–1 mM
In short: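 Isolated bacterial tyrosinase; pre-incubation and measurement timing as in the main inhibition assay. Lineweaver–Burk: 1/V vs 1/[S]. Ki (EI) and Ki′ (ESI) from secondary plots of slope and intercept vs inhibitor concentration. Dixon plot (1/V vs inhibitor concentration) confirmed inhibition type.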

[2] = biological target: bacterial tyrosinase enzyme; conditions: standard inhibitors; ref [50]; cited from earlier work

| Percentage inhibition [1] | IC50 [1] | type of inhibition (tyrosinase enzyme) | SMILES | IC50 [2] |
| --- | --- | --- | --- | --- |
| 22.84 ± 0.05 |  |  | CCCCc1ccc(NC(=O)CSc2nnc(-c3cc4c(ccc5ccccc54)o3)n2-c2ccccc2)cc1 [20a, N-(4-butylphenyl)-2-((5-(naphtho[2,1-b]furan-2-yl)-4-phenyl-4H-1,2,4-triazol-3-yl)thio)acetamide] |  |
| 31.40 ± 0.25 |  |  | Cc1ccc(C)c(NC(=O)CSc2nnc(-c3cc4c(ccc5ccccc54)o3)n2-c2ccccc2)c1 [20b, N-(2,5-dimethylphenyl)-2-((5-(naphtho[2,1-b]furan-2-yl)-4-phenyl-4H-1,2,4-triazol-3-yl)thio)acetamide] |  |
| 22.62 ± 0.30 |  |  | CCNC(=O)CSc1nnc(-c2cc3c(ccc4ccccc43)o2)n1-c1ccccc1 [20c, N-ethyl-2-((5-(naphtho[2,1-b]furan-2-yl)-4-phenyl-4H-1,2,4-triazol-3-yl)thio)acetamide] |  |
| 22.77 ± 0.17 |  |  | COc1ccc(OC)c(NC(=O)CSc2nnc(-c3cc4c(ccc5ccccc54)o3)n2-c2ccccc2)c1 [20d, N-(2,5-dimethoxyphenyl)-2-((5-(naphtho[2,1-b]furan-2-yl)-4-phenyl-4H-1,2,4-triazol-3-yl)thio)acetamide] |  |
| 32.34 ± 0.07 | 0.51 ± 0.12 µM | non-competitively | O=C(CSc1nnc(-c2cc3c(ccc4ccccc43)o2)n1-c1ccccc1)Nc1ccccc1Cl [20f, N-(2-chlorophenyl)-2-((5-(naphtho[2,1-b]furan-2-yl)-4-phenyl-4H-1,2,4-triazol-3-yl)thio)acetamide] |  |
| 5.40 ± 0.05 | 12.9 ± 0.15 µM |  | COc1ccccc1NC(=O)CSc1nnc(-c2cc3c(ccc4ccccc43)o2)n1-c1ccccc1 [20g, N-(2-methoxyphenyl)-2-((5-(naphtho[2,1-b]furan-2-yl)-4-phenyl-4H-1,2,4-triazol-3-yl)thio)acetamide] |  |
| 13.92 ± 0.11 | 9.36 ± 0.06 µM |  | O=C(CSc1nnc(-c2cc3c(ccc4ccccc43)o2)n1-c1ccccc1)Nc1ccc(F)cc1 [20h, N-(4-fluorophenyl)-2-((5-(naphtho[2,1-b]furan-2-yl)-4-phenyl-4H-1,2,4-triazol-3-yl)thio)acetamide] |  |
| 30.55 ± 0.1 | 1.99 ± 0.07 µM |  | O=C(CSc1nnc(-c2cc3c(ccc4ccccc43)o2)n1-c1ccccc1)N1CCOCC1 [20i, 1-Morpholino-2-((5-(naphtho[2,1-b]furan-2-yl)-4-phenyl-4H-1,2,4-triazol-3-yl)thio)ethanone] |  |
| 2.61 ± 0.50 | 23.03 ± 0.18 µM |  | CCN(CC)C(=O)CSc1nnc(-c2cc3c(ccc4ccccc43)o2)n1-c1ccccc1 [20j, N,N-diethyl-2-((5-(naphtho[2,1-b]furan-2-yl)-4-phenyl-4H-1,2,4-triazol-3-yl)thio)acetamide] |  |
| 58.66 ± 1.00 |  |  | O=C1O[C@H]([C@@H](O)CO)C(O)=C1O [Ascorbic acid, reference compound] | 11.5 ± 1 µM |
| 6.80 ± 0.58 |  |  | O=c1cc(CO)occ1O [Kojic acid, reference compound] | 30.3 ± 0.75 µM |
